The list is not random: actives were taken first. Their share in the collection is about 5.2%.
M1 antag – antagonists of rat M1 muscarinic receptor; Muscarinic acetylcholine receptor M1 (Rattus norvegicus), P08482; CHO-M1 cells, Fluo-4 calcium, ACh EC80 antagonist mode; active compounds read low; B-score at 10 µM; 64,000 tested, 3.4% active;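 active = calcium fluorescence response, raw or row-and-column corrected B-score, differing from the plate sample mean either way at a set confidence level, mostly lower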
tolC growth inh – growth inhibitors of E. coli tolC mutant, primary screen, strain BW25113 ΔtolC::kan, 384-well; OD615; growth inhibition, % at 10 µM (by protocol); 65,000 tested, 2.2% active;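 active = growth inhibition at or above a cutoff equal to the mean over every tested compound plus 3 SD, cut at about 60% in these data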;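 note: growth measured after 20 h incubation at 37 °C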
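Material: E. coli BW25113 ΔtolC::kan, tolC deletion mutant strain. Measure: percent growth inhibition. Schedule: 37 °C, 20 h exposure. Doses: single-point testing at 10 µM. Signal: A615 absorbance measurement. Buffer or medium: kanamycin-containing LB broth (50 µg/mL).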
M1 ag – M1 muscarinic receptor agonists, primary screen, CHO-M1 cells, Fluo-4 calcium, agonist mode | Fluo-4 calcium fluorescence; active compounds read high | B-score at 10 µM | 64,000 tested, 3% active | AID 626, 2007;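 active = fluorescence rise, raw or as B-score row- and column-corrected plate score, outside the 99.7% band of its plate's samples, either direction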
E coli WT exp – growth inhibitors of wild-type E. coli, primary screen, strain BW25113, expanded library, OD600. OD600 absorbance. growth inhibition, % at 100 µM. 98,000 tested, 0.15% active;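 active = growth inhibition above about 50% at one test dose, limit read from the data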;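 note: growth measured after 20 h incubation at 37 °C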
WNV protease inh – inhibitors of WNV NS2B-NS3 protease, primary screen, biochemical, fluorogenic substrate; Genome polyprotein (West Nile virus), P06935; fluorogenic substrate Ex360/Em465; active compounds read low; z-score (test concentration not listed); 65,000 tested, 0.18% active; in the data active = z-score below about -3
Target sequence (P06935 1371-1501 limits assumed): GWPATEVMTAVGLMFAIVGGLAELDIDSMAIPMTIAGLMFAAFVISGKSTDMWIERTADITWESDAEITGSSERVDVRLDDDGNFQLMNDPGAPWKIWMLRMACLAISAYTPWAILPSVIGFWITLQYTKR
Target sequence (P06935 1502-1679 limits assumed): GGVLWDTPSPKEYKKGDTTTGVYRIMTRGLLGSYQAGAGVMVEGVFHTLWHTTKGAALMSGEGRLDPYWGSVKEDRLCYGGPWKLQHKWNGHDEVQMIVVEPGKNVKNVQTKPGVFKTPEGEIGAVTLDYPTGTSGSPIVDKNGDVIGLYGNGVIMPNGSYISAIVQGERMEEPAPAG
AP ELISA ortho – alternative complement pathway inhibitors, primary screen, biochemical, ELISA, human serum, orthogonally pooled compounds | LPS-coated ELISA, C3 deposition; tested in compound mixtures | inhibition, % at 5 µM | 62,000 tested, 0.08% active | AID 1235, 2008;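 active = inhibition above 30% in each of the two pooled mixtures holding the compound, so the lower value exceeds 30%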;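 note: 0% = serum in Mg-EGTA without compound and 100% = EDTA serum blank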
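Medium: diluted human serum in Mg2+-EGTA GVB++. Assay system: human serum complement alternative pathway, C3 deposition onto LPS. Also added: Plate-bound LPS. Technique: Anti-C3 ELISA, OD 450 nm. Measure: percent inhibition. Incubation: 1 h at 37 °C. Dosing: 5 µM each compound, pools of ten, 50 µM per pool.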
The depositor's hits bear a star; . = not tested or not shown.

SMILES	M1 antag	tolC growth inh	M1 ag	E coli WT exp	WNV protease inh	AP ELISA ortho
Cn1c(C(=O)N2CCc3ccccc3C2)cc2oc3ccccc3c21	-0.091	69*	-0.21	-22	-0.63	9
Cc1ccc2oc(=O)c3cnn(CC(=O)N4CCCc5ccccc54)c3c2c1	2.1*	1	-0.018	0	0.57	12
COc1cc(NS(=O)(=O)c2ccc(NC(C)=O)cc2)nc(OC)n1	.	.	.	-8	.	.
COc1ccc(/C=N/OCC(=O)N2CC3(C)CC2CC(C)(C)C3)cc1 (stereo not given)	.	.	.	-5	.	.
O=C(CNS(=O)(=O)c1cccs1)N1CCc2ccccc2C1	0.029	1	0.6	2	0.7	22
C#CCSc1nnc(-c2cccc3ccccc23)o1	-0.34	97*	-0.4	.	-0.69	5
Cc1ccc(NC(=O)N2CCC(c3nc4c(nnn4Cc4cccc(Cl)c4)c(=O)[nH]3)CC2)cc1	-0.0071	99*	-0.26	-13	0.32	7
COC(=O)CSC1=C(C#N)C(c2ccccc2F)CC(=O)N1 (stereo not given)	-0.045	1	0.77	.	-1.2	25
OCc1nc2ccccc2n1CCCOc1ccc(Br)cc1	0.031	67*	1.2	9	-0.2	-13
CC(=O)Nc1nc(S(=O)(=O)c2ccc(C)cc2)c(Cl)s1	.	.	.	2	.	.
CCC(=O)c1ccc(OCC(=O)Nc2nn3cnnc3s2)cc1	-0.042	18	0.6	-12	-0.79	19
O=C(COc1cccc2ccccc12)N1CCN(c2ccccc2)CC1	-0.32	66*	0.99	-17	-0.69	4
CC1=CCC(COC(=O)Nc2ccccc2)CC1 (stereo not given)	-0.04	98*	0.37	14	-1.4	1
CCOC(=O)C1CCCN(c2c(N3CCN(c4ccccn4)CC3)c(=O)c2=O)C1 (stereo not given)	-0.45	-12	0.51	7	-0.53	5
CN1C(=O)c2c(sc3c2CC(C)(C)SC3)N2CCN=C12	-1.1	13	0.21	.	-1.1	35*
c1ccc(CSc2nnc(-c3cccs3)n2Cc2ccco2)cc1	0.3	96*	0.58	.	-0.29	3
Cn1cccc1Cc1nnc(SCC(=O)Nc2ccc(F)cc2)n1-c1ccc(F)cc1	-0.079	16	-0.037	-1	0.09	8
NC(N)=N/N=C/c1ccc(OCc2ccc(Cl)cc2)cc1	.	.	.	100*	.	.
O=c1c2cccc3c2c(nn1CN1CCOCC1)-c1ccccc1-3	0.39	80*	2.3	14	-0.69	14
S=c1nc(-c2cccc(Br)c2)[nH][nH]1	-0.14	4	0.27	5	0.34	4
O=C(CCCN1CCOCC1)c1ccc2c(c1)OCCO2	-1.7	-5	-0.066	1	0.28	-5
Cc1c(NS(=O)(=O)c2ccc3c(c2)CCN3C(=O)C2CC2)c(=O)n(-c2ccccc2)n1C	-0.45	-10	0.41	4	-1.2	4
Cc1ccc(-c2nnn(CC(=O)N3CCN(c4nc5ccccc5s4)CC3)n2)cc1	0.69	-2	0.93	-11	1.6	-2
COc1ccccc1-c1cc(C(=O)NC(C)c2ccccc2)no1 (stereo not given)	0.29	72*	-0.78	-28	-0.89	13
Cc1cccn2c(=O)c(C=NCc3ccco3)c(Nc3ccc(Cl)cc3)nc12	0.34	12	0.33	.	-3.3*	8
SMILES	M1 antag	tolC growth inh	M1 ag	E coli WT exp	WNV protease inh	AP ELISA ortho
O=C(Nc1scc(-c2cccs2)c1C(=O)O)c1cccs1	-0.62	75*	1.3	-3	-1.2	19
CSC1=NCCN1C(=O)c1ccc2c(c1)OCO2	0.44	-24	0.43	3	-1.1	12
Cc1ccccc1NC(=O)c1ccc(-n2cncn2)nc1	.	.	.	0	.	.
O=C1CC(c2cccs2)c2cc3c(cc2N1)OCCO3 (stereo not given)	0.15	8	-1.6	0	-0.22	12
O=C(C1CCCCC1)N1CCC(c2nc3c(nnn3Cc3c(F)cccc3Cl)c(=O)[nH]2)CC1	-0.28	89*	-1.2	.	0.68	0
Clc1ccc(OCCn2ccnc2)c2ccccc12	-0.16	100*	0.017	64*	0.01	7
CN(C)c1nc2n(c(=O)n1)CCS2	.	.	.	1	.	.
COc1cc2c(cc1OC)CN(C(=O)CSc1nnc(C)s1)CC2	-0.04	-1	-0.71	1	0.91	4
COC(=O)c1[nH]c2ccccc2c1NC(=O)CN1CCN(c2cccc(OC)c2)C(C)C1 (stereo not given)	-0.18	77*	2.7	-28	-0.99	28
CC(C)c1ccc(-c2nnn(Cc3nc4ccccc4s3)n2)cc1	-0.12	80*	0.033	-15	0.78	-8
Cc1ccc(-c2nnc(SCC(=O)N3CCCC3)o2)cc1	-0.027	5	-0.21	-4	-0.5	30
Cc1nc(SCC(=O)N2CCc3ccccc32)n[nH]1	.	.	.	-8	.	.
CC1CCCN(Cc2nc3c(c(=O)n(C)c(=O)n3C)n2CCCc2ccccc2)C1 (stereo not given)	-0.0065	50	2.4*	-3	-0.36	.
COc1cccc(OCC(=O)N(Cc2nc(-c3ccc(Cl)cc3)no2)C(C)C)c1	0.57	63*	1.1	-5	0.13	5
O=C(CCn1nc(-c2ccccc2)ccc1=O)N1CCOCC1	-1.1	-9	0.75	3	0.02	9
COC(=O)c1cc(Br)c(=O)n(CCC2=CCCCC2)c1	-0.21	34	-0.28	-6	0.42	-12
CCOc1ccc(NS(=O)(=O)c2ccc3[nH]cc(C(=O)N(CC)CC)c(=O)c3c2)cc1	-11*	-8	23*	0	-1.2	21
COC(=O)CN1C(=S)N(Cc2ccccc2)C(=O)C1CC(=O)Nc1ccc(Br)cc1 (stereo not given)	.	.	.	-4	.	.
CCSc1oc(-c2ccco2)nc1S(=O)(=O)c1ccccc1	-0.41	39	0.052	-8	1.3	-10
COc1cccc(N2C(=O)C(O)=C(C(C)=O)C2c2ccc(OC)c(OC)c2)c1 (stereo not given)	0.57*	7	0.2	-3	0.37	-17
Cc1ccc(-n2nnnc2SCC(=O)NNC(=O)c2ccco2)cc1C	.	.	.	5	.	.
CCCCCOC(=O)c1[nH]c2c(c1C)C(=O)C(C(=O)OC)C(C)C2 (stereo not given)	0.33	75*	0.035	-11	0.0042	5
CCOC(=O)C1=C(c2cccc(Oc3ccccc3)c2)NC(=S)NC1C (stereo not given)	.	.	.	-13	.	.
CCOc1ccc(C(=O)NCC(=O)OCC(=O)N2C(C)CCCC2C)cc1 (stereo not given)	.	.	.	-1	.	.
c1ccc(Cn2nnc3c(N4CCN(Cc5ccc6c(c5)OCO6)CC4)ncnc32)cc1	-1.2	61*	0.0093	-24	-0.81	16
Cc1ccc(C(CC(=O)N2CCCC2)c2ccccc2)c(O)c1C (stereo not given)	0.62	28	0.73	-3	-0.92	6
CC1CCCN(S(=O)(=O)c2ccc(C(=O)Nc3nnc(-c4ccccc4Cl)o3)cc2)C1 (stereo not given)	0.63	100*	1.3	-9	0.69	-1
O=[N+]([O-])c1cc(Br)c(O)c(/C=N/Nc2nnnn2-c2cccc3ccccc23)c1	.	.	.	19	.	.
